From ChEMBL document CHEMBL2150868, “Bi-, tri-, and polycyclic acylphloroglucinols from Hypericum empetrifolium” (J Nat Prod, 2012)

Key:
[1] = Antiangiogenic activity in bovine endothelial cells assessed as inhibition of cell proliferation; format: functional, cell-based; conditions: Bos taurus
[2] = Antiangiogenic activity in SV-40T transfected human HMEC1 cells assessed as inhibition of cell proliferation after 72 hrs by crystal violet staining; format: functional, cell-based; conditions: HMEC-1, 72 h
Procedure, shortened: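 SV-40T-transfected human microvascular endothelial HMEC-1 cells kept at 37 °C, 5% CO2, humidified. Seeded 1.5 × 10^3 cells/well in endothelial growth medium with 10% FCS, allowed 24 h adhesion (crystal-violet baseline plate). Exposed to 0.1−30 or 0.2−60 μM compound (DMSO; 0.1% DMSO control) for 72 h. Crystal violet stain, A540. IC50 ± SD from three independent experiments, hexaplicates.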

Row | SMILES | IC50 [1] [µM] | IC50 [2] [µM]
1 | CC(C)=CCC[C@]1(C)[C@@H](CC=C(C)C)C[C@]2(CC=C(C)C)C(=O)C(CC=C(C)C)=C(O)[C@@]1(C(=O)C(C)C)C2=O | 2.1 | –
2 | CCC(C)C(=O)c1c(O)cc2c(c1O)CCC(C)(CCC=C(C)C)O2 (centres undefined) | – | 21.1
3 | CCC(C)C(=O)c1c(O)cc(O)c2c1OC(C)(CCC=C(C)C)CC2 (centres undefined) | – | 13.3
4 | CC(C)=CCCC1(C)CCc2c(O)cc(O)c(C(=O)C(C)C)c2O1 (centres undefined) | – | 16.5
5 | CC(C)=CCCC1(C)CCc2c(cc(O)c(C(=O)C(C)C)c2O)O1 (centres undefined) | – | 29.6
6 | CC(C)C(=O)c1c(O)cc(O)c2c1O[C@]1(C)CCCC(C)(C)[C@H]1C2 (relative stereo) [EMPETRIFERDINAN A] | – | 24.4
7 | CCC(C)C(=O)c1c(O)cc(O)c2c1O[C@]1(C)CCCC(C)(C)[C@H]1C2 (relative stereo) [EMPETRIFERDINAN B] | – | 16.6
8 | CCC(C)C(=O)c1c(O)cc(O)c2c1O[C@]1(C)CC[C@@H](O)C(C)(C)[C@H]1C2 (relative stereo) [EMPETRIFERDINOL] | – | 29.2
9 | CC(C)=CCC[C@@]1(C)Oc2c(c(O)cc(O)c2C(=O)C(C)C)C[C@@H]1O (relative stereo) [EMPETRIKARINOL A] | – | 23.4
10 | CCC(C)C(=O)c1c(O)cc(O)c2c1O[C@](C)(CCC=C(C)C)[C@@H](O)C2 (relative stereo) [EMPETRIKARINOL B] | – | 18.4
11 | CCC(C)C(=O)c1c(O)cc2c3c1OC(C)(C)C1CCC(C)(CC31)O2 (centres undefined) [EMPETRIFRANZINAN C] | – | 9.2
12 | CC(C)=CCCC1(C)C=Cc2c(O)cc(O)c(C(=O)C(C)C)c2O1 (centres undefined) [EMPETRIKARINEN A] | – | 24.4
13 | CCC(C)C(=O)c1c(O)cc(O)c2c1OC(C)(CCC=C(C)C)C=C2 (centres undefined) [EMPETRIKARINEN B] | – | 15
14 | COc1cc(O)c(CC=C(C)C)c(O)c1C(=O)/C=C/c1ccc(O)cc1 [XANTHOHUMOL] | – | 11.4
